According to ChEMBL document CHEMBL5331146, “Evaluating Alkaline Phosphatase-Instructed Self-Assembly of d-Peptides for Selectively Inhibiting Ovarian Cancer Cells” (J Med Chem, 2023):
The source made the active and inactive calls. Square brackets hold non-standard residues; d marks the D form. Peptide text beside a SMILES is read from it. * marks the point of attachment. d(pY) = N[C@H](Cc1ccc(OP(=O)(O)O)cc1)C(=O)O; Acetyl(2-naphthyl) = O=C(Cc1ccc2ccccc2c1)*

Key:
OVSAHO [1] = test: Cytotoxicity against human OVSAHO cells assessed as inhibition of cell growth incubated for 72 hrs by MTT assay; assay type: functional, cell-based
Outline: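 OVSAHO cells incubated 72 h with each EISA substrate across a concentration series; viability measured and IC50 derived.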

OVSAHO [2] = test: Cytotoxicity against human OVSAHO cells assessed as enhancement in cell growth inhibition at 10 to 20 uM incubated for 24 to 72 hrs in presence of doxorubicin by MTT assay; assay type: functional, cell-based; conditions: dose 10-20 µM, time 24-72 hrs
Outline: (§1)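 OVSAHO cells are exposed to a series of substrate concentrations combined with doxorubicin, alongside each agent alone. Viability is read at 24 h, 48 h and 72 h. Single-agent doxorubicin was also run at 1.25, 2.5 and 5 μM. Significance is given as p thresholds.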

OVSAHO [3] = test: Cytotoxicity against human OVSAHO cells assessed as enhancement in cell growth inhibition at 20 uM incubated for 24 hrs in presence of 0.5 to 2 uM 2-((4-(cyclopropanecarbonyl)piperazin-1-yl)methyl)benzo[d]isothiazol-3(2H)-one by MTT assay; assay type: functional, cell-based
Outline: (§2)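 OVSAHO cells are co-treated for 24 h with the EISA substrate at a fixed 20 μM plus the partner drug over its concentration range. Viability is compared with substrate alone and drug alone. Significance is given as p thresholds (ns, *, **, ***).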

OVSAHO [4] = test: Cytotoxicity against human OVSAHO cells assessed as enhancement in cell growth inhibition at 20 uM incubated for 24 hrs in presence of 50 to 200 nM methyl (5R,7R,8S)-7-hydroxy-8-methyl-15-oxo-5,6,7,8,14,15-hexahydro-13H-16-oxa-4b,8a,14-triaza-5,8-methanodibenzo[b,h]cycloocta[jkl]cyclopenta[e]-as-indacene-7-carboxylate by MTT assay; assay type: functional, cell-based; outline: as §2
OVSAHO [5] = test: Cytotoxicity against human OVSAHO cells assessed as enhancement in cell growth inhibition at 20 uM incubated for 24 hrs in presence of 25 to 50 uM talazoparib by MTT assay; assay type: functional, cell-based; outline: as §2
[6] = Cytotoxicity against CHOK cells assessed as inhibition of cell growth incubated for 72 hrs by MTT assay; assay type: functional, cell-based; conditions: Cricetulus griseus
Outline: (§3)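 Cell viability after 72 h continuous exposure of each ovarian or CHO cell line to the substrate over a concentration series. IC50 is taken from the 72 h viability curves.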

[7] = Cytotoxicity against human A2780-Res cells assessed as inhibition of cell growth incubated for 72 hrs by MTT assay; assay type: functional, cell-based; outline: as §3
OVSAHO [8] = test: Cytotoxicity against human OVSAHO cells assessed as enhancement in cell growth inhibition at 20 uM incubated for 24 hrs in presence of 25 to 50 uM Bortezomib by MTT assay; assay type: functional, cell-based; outline: as §2
OVSAHO [9] = test: Cytotoxicity against human OVSAHO cells assessed as enhancement in cell growth inhibition at 20 uM incubated for 24 hrs in presence of 1 to 20 uM ethyl (2-((cyanocarbonyl)(2,4-dimethoxyphenyl)amino)-2-(thiophen-2-yl)acetyl)glycinate by MTT assay; assay type: functional, cell-based; outline: as §2
OVSAHO [10] = test: Cytotoxicity against human OVSAHO cells assessed as cell viability at 20 uM incubated for 24 hrs in presence of doxorubicin by MTT assay (reference value: 120%); assay type: functional; conditions: read-out: Activity
OVSAHO [11] = test: Cytotoxicity against human OVSAHO cells assessed as enhancement in cell growth inhibition at 20 uM incubated for 24 hrs in presence of 2.5 to 10 uM paclitaxel by MTT assay; assay type: functional, cell-based; outline: as §2
[12] = Cytotoxicity against mouse GEMM 4306 cells assessed as inhibition of cell growth incubated for 72 hrs by MTT assay; assay type: functional, cell-based; conditions: GEMM 4306, 72 h; outline: as §3
OVSAHO [13] = test: Cytotoxicity against human OVSAHO cells assessed as enhancement in cell growth inhibition at <5 uM incubated for 24 to 72 hrs in presence of doxorubicin by MTT assay; assay type: functional, cell-based; conditions: time 24-72 hrs; outline: as §1
OVSAHO [14] = test: Cytotoxicity against human OVSAHO cells assessed as enhancement in cell growth inhibition at 20 uM incubated for 24 hrs in presence of 1.25 to 5 uM 3-((4-(tert-butyl)phenyl)sulfonyl)acrylonitrile by MTT assay; assay type: functional, cell-based; outline: as §2
OVSAHO [15] = test: Cytotoxicity against human OVSAHO cells assessed as enhancement in cell growth inhibition at 20 uM incubated for 24 hrs in presence of 1.25 to 2.5 uM cisplatin by MTT assay; assay type: functional, cell-based; outline: as §2
OVSAHO [16] = test: Cytotoxicity against human OVSAHO cells assessed as inhibition of cell growth at 1.25 to 5 uM incubated for 24 hrs by MTT assay relative to control; assay type: functional; set-up: scale not given: the % may be the effect or the level left; conditions: dose 1.25-5 µM
Outline: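 OVSAHO cells treated with doxorubicin alone at 1.25, 2.5 and 5 μM for 24 h; cell viability measured.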

COC(=O)CC[C@@H](NC(=O)[C@@H](Cc1ccc(OP(=O)(O)O)cc1)NC(=O)[C@@H](Cc1ccccc1)NC(=O)[C@@H](Cc1ccccc1)NC(=O)[C@@H](Cc1ccccc1)NC(=O)Cc1ccc2ccccc2c1)C(=O)OC
IC50 (OVSAHO [1]): > 200 µM

COC(=O)CC[C@@H](NC(=O)[C@@H](Cc1ccc(OP(=O)(O)O)cc1)NC(=O)[C@@H](Cc1ccccc1)NC(=O)[C@@H](Cc1ccccc1)NC(=O)Cc1ccc2ccccc2c1)C(=O)OC ({Acetyl(2-naphthyl)}-[dF][dF][d(pY)][dE](OMe)-OMe)
Activity (OVSAHO [2]): Active
Activity (OVSAHO [3]): inactive
Activity (OVSAHO [4]): Active
Activity (OVSAHO [5]): inactive
IC50 [6]: > 200 µM
IC50 [7]: > 200 µM
Activity (OVSAHO [8]): inactive
Activity (OVSAHO [9]): inactive
viability at 20 µM (OVSAHO [10]): 20%
Activity (OVSAHO [11]): inactive
IC50 [12]: > 200 µM
Activity (OVSAHO [13]): inactive
Activity (OVSAHO [14]): Active
Activity (OVSAHO [15]): Active

COC(=O)CC[C@@H](NC(=O)[C@@H](Cc1ccc(OP(=O)(O)O)cc1)NC(=O)[C@@H](Cc1ccccc1)NC(=O)[C@@H](Cc1ccccc1)NC(=O)[C@H](CC(C)C)NC(=O)Cc1ccc2ccccc2c1)C(=O)OC
IC50 (OVSAHO [1]): 46.9 µM

COc1cccc2c1C(=O)c1c(O)c3c(c(O)c1C2=O)C[C@@](O)(C(=O)CO)C[C@@H]3O[C@H]1C[C@H](N)[C@H](O)[C@H](C)O1 [DOXORUBICIN]
Activity (OVSAHO [16]): ~75%

COC(=O)CC[C@@H](NC(=O)[C@@H](Cc1ccc(OP(=O)(O)O)cc1)NC(=O)[C@@H](Cc1ccccc1)NC(=O)[C@@H](Cc1ccccc1)NC(=O)[C@@H](CC(C)C)NC(=O)Cc1ccc2ccccc2c1)C(=O)OC
IC50 (OVSAHO [1]): > 200 µM

COC(=O)CC[C@@H](NC(=O)[C@@H](Cc1ccc(OP(=O)(O)O)cc1)NC(=O)[C@H](CC(C)C)NC(=O)[C@@H](Cc1ccccc1)NC(=O)[C@@H](Cc1ccccc1)NC(=O)Cc1ccc2ccccc2c1)C(=O)OC
IC50 (OVSAHO [1]): 70.5 µM
